Series [1] deals with Human immunodeficiency virus type 1 reverse transcriptase (Human immunodeficiency virus 1, UniProt Q72547). The experiment in a line: Inhibition of purified HIV-1 reverse transcriptase. In outline:
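Recombinant dimeric RT expressed in E. coli (HIV-1 p66/p51, HIV-2 p68/p55), 0.08 μg per reaction; identical conditions for both enzymes. Buffer: 50 mM Tris-HCl pH 8.0, 150 mM KCl, 5 mM MgCl2, 0.5 mM EGTA, 5 mM DTT, 0.3 mM glutathione. Template-primer poly(rA)·oligo(dT)12-18 with 20 μM TTP plus [3H]TTP. Compound in DMSO or water. Incubated 1 h at 37 °C, stopped with EGTA. Incorporation read on DE-81 filters by scintillation.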

In a further series the test system is MT4. Briefly: Evaluated for 50% antiviral effective concentration based on inhibition of HIV-1 (HTLV-IIIB) induced cytopathogenicity in MT-4 cells. The conditions noted are these: Homo sapiens. The series is classed as functional, cell-based. Summed up:
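MT-4 cells were infected with HIV-1 HTLV-IIIB at MOI 0.02 and cultured with a range of compound concentrations for 4 days. Viable cells were counted by MTT.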
A general note: Damage to the host cells serves as the signal in cytopathic effect assays.

Series [2] is described as follows: Evaluated for 50% cytotoxic concentration based on reduction of viability of mock-infected cells. The series is classed as cell-based. The conditions noted are these: human, MT4 cells (mock-infected). Summed up:
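Mock-infected MT-4 cells were cultured with a range of compound concentrations for 4 days, and viability was read by MTT.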

A value given as a limit tells only on which side of the number the result lay.

In ChEMBL document CHEMBL1126206, “Potential anti-AIDS naphthalenesulfonic acid derivatives. Synthesis and inhibition of HIV-1 induced cytopathogenesis and HIV-1 and HIV-2 reverse transcriptase activities” (J Med Chem, 1992) one finds IC50, EC50 and CC50 data, which are given here for 27 compounds.

One may read the IC50 as the concentration needed to halve the response being measured. A high value points to weaker potency. By EC50 is commonly meant the midpoint of the concentration-response curve. Low readings indicate greater potency, high ones weaker potency. As a reminder, the CC50 is the concentration giving 50% cytotoxicity. In turn, `O=C(O)CCCCCCCCC(=O)Nc1cc(S(=O)(=O)O)cc2cc(S(=O)(=O)O)cc(O)c12` registered a 50% inhibitory concentration (IC50) in series [1] of 135 µM. A half-maximal effect in the series with MT4 (EC50) was put at 134 µM. Moreover, the CC50 in series [2] was > 500 µM.

As to `O=C(CCCCCCCCCCC(=O)Nc1cc(S(=O)(=O)O)cc2cc(S(=O)(=O)O)cc(S(=O)(=O)O)c12)Nc1cc(S(=O)(=O)O)cc2cc(S(=O)(=O)O)cc(S(=O)(=O)O)c12`, the IC50 in series [1] is 136 µM. Moreover, the concentration giving a half-maximal response (EC50) in the series on MT4 is > 51 µM. In addition, in series [2], the cytotoxic concentration (CC50) was > 100 µM.

The compound `CCCCCCCCCCCCCCCC(=O)Nc1cc(S(=O)(=O)O)cc2cc(S(=O)(=O)O)cc(O)c12` showed an EC50 in the series with MT4 of 37 µM. Moreover, half-maximal cytotoxicity in series [2] (CC50) was put at 250 µM.

On to `COc1cc(S(=O)(=O)O)cc2cc(S(=O)(=O)[O-])cc([N+](C)(C)C)c12`, for which the half-inhibitory concentration (IC50) in series [1] was > 1000 µM. The concentration giving a half-maximal response (EC50) in the series on MT4 was > 500 µM. For the same compound, the CC50 in series [2] is > 500 µM.

As to `O=C(O)c1cc(NS(=O)(=O)c2ccc(-c3ccc(S(=O)(=O)Nc4cc(C(=O)O)c(O)c(S(=O)(=O)O)c4)cc3)cc2)cc(S(=O)(=O)O)c1O`, in series [1], the IC50 was determined as 427 µM. The compound further registered an EC50 with MT4 of 52.5 µM. Further, the half-maximal cytotoxic concentration (CC50) in series [2] is 247 µM.

In the case of `CC(=O)Nc1cc(S(=O)(=O)O)cc2cc(S(=O)(=O)O)cc(O)c12`, in series [1], the IC50 came out at 243 µM. In addition, the EC50 with MT4 came to 53 µM. Moreover, in series [2], the CC50 worked out at 402 µM.

With `Nc1cc(S(=O)(=O)O)cc2cc(S(=O)(=O)O)cc(O)c12`, in series [1], the half-inhibitory concentration (IC50) is > 1000 µM. In addition, the EC50 with MT4 was > 529 µM. The compound also had a CC50 in series [2] of 529 µM.

With `O=S(=O)(O)c1cc(NS(=O)(=O)c2ccc(-c3ccc(S(=O)(=O)Nc4cc(S(=O)(=O)O)cc5cc(S(=O)(=O)O)cc(S(=O)(=O)O)c45)cc3)cc2)c2c(S(=O)(=O)O)cc(S(=O)(=O)O)cc2c1`, the half-inhibitory concentration (IC50) in series [1] is > 849 µM. The compound further yielded a half-maximal effective concentration (EC50) with MT4 of 36 µM. In addition, the CC50 in series [2] is > 100 µM.

`COc1cc(S(=O)(=O)O)cc2cc(S(=O)(=O)O)cc(N(C)C)c12`: the IC50 in series [1] was > 1000 µM. The EC50 with MT4 was > 500 µM. Besides, the CC50 in series [2] is > 500 µM.

Regarding `CC(=O)Oc1cc(S(=O)(=O)O)cc2cc(S(=O)(=O)O)c(N=Nc3ccccc3)c(OC(C)=O)c12`, the IC50 in series [1] was > 1000 µM. Besides, the EC50 with MT4 is > 500 µM. Further, in series [2], the cytotoxic concentration (CC50) is > 500 µM.

Consider `O=S(=O)(O)c1cc(S(=O)(=O)O)c2cc(NS(=O)(=O)c3ccc(-c4ccc(S(=O)(=O)Nc5ccc6cc(S(=O)(=O)O)cc(S(=O)(=O)O)c6c5)cc4)cc3)ccc2c1`, for which the half-inhibitory concentration (IC50) in series [1] was determined as 125 µM. The compound also gave an EC50 in the series on MT4 of 29.5 µM. In series [2], the CC50 is > 500 µM.

For the compound `O=C(O)CCCC(=O)Nc1cc(S(=O)(=O)O)cc2cc(S(=O)(=O)O)cc(O)c12`, the IC50 in series [1] was > 1000 µM. Besides, the 50% effective concentration (EC50) with MT4 is > 500 µM. For the same compound, the CC50 in series [2] was > 500 µM.

The compound `CCCCCCCCCCCCCCCC(=O)Nc1cc(S(=O)(=O)O)cc2cc(S(=O)(=O)O)cc(S(=O)(=O)O)c12` had an IC50 in series [1] of 55 µM. Further, in the series on MT4, the EC50 was > 42 µM. Further, half-maximal cytotoxicity in series [2] (CC50) was put at 42 µM.

Consider `CC(=O)Nc1cc(S(=O)(=O)O)cc2cc(S(=O)(=O)O)cc(S(=O)(=O)O)c12`, for which the 50% inhibitory concentration (IC50) in series [1] is > 1000 µM. Besides, in the series on MT4, the EC50 was > 100 µM. In addition, the cytotoxic concentration (CC50) in series [2] is > 100 µM.

For the compound `O=S(=O)(O)c1ccc(-c2ccc(S(=O)(=O)Nc3cc(S(=O)(=O)O)cc4cc(S(=O)(=O)O)cc(S(=O)(=O)O)c34)cc2)cc1`, in series [1], the concentration for half-maximal inhibition (IC50) was > 1000 µM. For the same compound, the EC50 in the series with MT4 is > 100 µM. In addition, the half-maximal cytotoxic concentration (CC50) in series [2] is > 100 µM.

Take `CCCCCCCCCCCCCCCC(=O)Oc1cc(S(=O)(=O)O)cc2cc(S(=O)(=O)O)cc(OC(=O)CCCCCCCCCCCCCCC)c12`: the EC50 in the series with MT4 was > 15 µM. Also, in series [2], the CC50 stood at 15 µM.

In the case of `Nc1cc(S(=O)(=O)O)cc2cc(S(=O)(=O)O)cc(S(=O)(=O)O)c12`, the IC50 in series [1] was > 1000 µM. Further, the concentration for a half-maximal effect (EC50) in the series on MT4 is > 100 µM. The 50% cytotoxic concentration (CC50) in series [2] was > 100 µM.

Compound `Nc1cc(S(=O)(=O)O)c2ccccc2c1N` yielded a half-maximal inhibitory concentration (IC50) in series [1] of 50 µM. The concentration for a half-maximal effect (EC50) with MT4 was > 189 µM. In addition, it took 189 µM to reach half-maximal cytotoxicity in series [2] (CC50).

On to `O=C(Nc1cc(S(=O)(=O)O)cc2cc(S(=O)(=O)O)cc(O)c12)c1ccccc1`, for which the IC50 in series [1] amounted to 464 µM. The EC50 with MT4 came to 358 µM. The 50% cytotoxic concentration (CC50) in series [2] was > 500 µM.

`Nc1c(S(=O)(=O)O)cc2cc(S(=O)(=O)O)cc(O)c2c1O` had a half-maximal inhibitory concentration (IC50) in series [1] of 162 µM. In addition, in the series on MT4, the concentration for a half-maximal effect (EC50) was > 12 µM. Besides, half-maximal cytotoxicity in series [2] (CC50) was put at 12 µM.

As to `O=S(=O)(O)c1cc(O)c2c(O)cc(S(=O)(=O)O)cc2c1` [CHROMOTROPATE], in the series on MT4, the EC50 was > 1180 µM. Moreover, in series [2], the 50% cytotoxic concentration (CC50) amounted to 1180 µM.

Turning to `Nc1ccc2cc(S(=O)(=O)O)cc(S(=O)(=O)O)c2c1`, in series [1], the concentration for half-maximal inhibition (IC50) is > 1000 µM. Moreover, the concentration for a half-maximal effect (EC50) with MT4 was > 500 µM. For the same compound, the CC50 in series [2] is > 500 µM.

Consider `Nc1ccc2c(S(=O)(=O)O)cc(S(=O)(=O)O)c(N)c2c1O`, for which the concentration for a half-maximal effect (EC50) in the series on MT4 is > 7.7 µM. This compound displayed a CC50 in series [2] of 7.7 µM.

`Cc1ccc(C(=O)Nc2ccc(S(=O)(=O)O)c3cc(S(=O)(=O)O)cc(S(=O)(=O)O)c23)cc1NC(=O)c1cccc(NC(=O)Nc2cccc(C(=O)Nc3cc(C(=O)Nc4ccc(S(=O)(=O)O)c5cc(S(=O)(=O)O)cc(S(=O)(=O)O)c45)ccc3C)c2)c1` [SURAMIN] displayed an EC50 in the series on MT4 of 8.2 µM. The CC50 in series [2] worked out at 250 µM.

As for `O=C(CCCCCCCCC(=O)Nc1cc(S(=O)(=O)O)cc2cc(S(=O)(=O)O)cc(O)c12)Nc1cc(S(=O)(=O)O)cc2cc(S(=O)(=O)O)cc(O)c12`, the IC50 in series [1] amounted to 52 µM. Also, a half-maximal effect with MT4 (EC50) was put at 9.7 µM. The compound further displayed a 50% cytotoxic concentration (CC50) in series [2] of 288 µM.

As for `CC(=O)Oc1cc(S(=O)(=O)O)cc2cc(S(=O)(=O)O)cc(OC(C)=O)c12`, the half-inhibitory concentration (IC50) in series [1] is > 1000 µM. For the same compound, the concentration giving a half-maximal response (EC50) in the series on MT4 is > 461 µM. In addition, it took 461 µM to reach half-maximal cytotoxicity in series [2] (CC50).

Turning to `CC(=O)Nc1cc(S(=O)(=O)O)cc2cc(S(=O)(=O)O)cc(OC(C)=O)c12`, the IC50 in series [1] is > 1000 µM. The 50% effective concentration (EC50) in the series with MT4 was > 500 µM. Also, in series [2], the 50% cytotoxic concentration (CC50) was > 500 µM.
